From PubChem BioAssay
Most compounds without a hit are left out; they make up all but 2.1% or so of the library.
IEC-6 cytotox: IEC-6 cytotoxicity, counter-screen for KLF5 inhibitors; luminescence viability; inhibition, % at 5 µM; actives 0.78% (n = 290,000); in the data active = inhibition above about 22%;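 note: 0% = plate median of test compound wells and 100% = cytotoxic reference compound wells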
bCat nuc transl: beta-catenin nuclear translocation modulation | nuclear translocation activity, % at 5 µM | HeLa beta-catenin nuclear translocation, immunofluorescence imaging | AID 1665 | actives 0.3% (n = 190,000);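 active = nuclear translocation activity above 50% at 5 µM, with a well cell count of 50 or more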;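 note: per-cell ratio of nuclear to cytoplasmic median beta-catenin stain intensity; plate controls were DMSO negative control for no effect and GSK-3 inhibitor IX positive control for full effect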
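Test system: human HeLa cells, native beta-catenin. Compound dosing: 5 µM primary single dose, 0.1% DMSO, 0.02–20 µM confirmation series. Incubation: compound exposure 24 h at 37°C. Detection: beta-catenin immunostaining with DAPI counterstain, 20x imaging, 6 fields/well. Read-out basis: Nuclear/cytoplasmic beta-catenin signal ratio, % activation.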
MT stabilizer: stabilizes microtubules in HeLa cells; % tubulin-high responders, % at 10 µM; actives 0.83% (n = 200,000); HeLa tubulin immunostaining HCS, 24 h; share of cells brighter than vehicle mean+2SD;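 active = plate Z-score above 3 for both tubulin-high and condensed-nucleus cell shares, with cell loss under 80%, at 10 µM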;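 note: anti alpha tubulin signal scored within the nucleus-defined area of each cell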
Ba/F3 V617F tox: lowers viability of Ba/F3 cells expressing EpoR and JAK2V617F; ATP luminescence; inhibition, % at 5.6 µM; actives 1.1% (n = 220,000);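 active = inhibition above the campaign mean plus 3 SD over all tested compounds, cut at about 24% in these data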;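 note: cytokine-independent growth of Ba/F3 cells driven by EpoR plus mutant JAK2; 0% = DMSO-treated cells and 100% = JAK inhibitor I control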
BaF3 parental: reduces parental Ba/F3 cell viability, JAK2V617F counter-screen | actives 1.1% (n = 220,000) | CellTiter-Glo ATP luminescence | inhibition, % at 5.6 µM;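 active = inhibition above a per-campaign cutoff, the mean inhibition of all tested compounds plus 3 SD, cut at about 27% in these data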;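 note: 0% = DMSO wells and 100% = JAK Inhibitor I control wells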
KLF5 inhibitor: inhibitors of KLF5 expression. DLD-1 KLF5 promoter-luciferase reporter, luminescence. inhibition, % at 5 µM. actives 0.23% (n = 290,000). AID 1700;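 active = inhibition above a per-plate limit of that plate's mean compound inhibition plus 3 SD, cut at about 60% in these data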;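 note: 0% = DMSO wells and 100% = LY294002 at 200 µM; higher means less KLF5 promoter-driven luciferase light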
Active calls of the source: *.

CN(C)/C=N/C1=C(C#N)C(c2cccs2)c2ccc3ccccc3c2O1 (centres undefined) was read as IEC-6 cytotox 5, bCat nuc transl -6, MT stabilizer 16*, Ba/F3 V617F tox 3, BaF3 parental 12 and KLF5 inhibitor -42.
Screening N#Cc1sc2nc(N3CCCCC3)c3c(c2c1N)CCCC3 returned IEC-6 cytotox -2, bCat nuc transl -5, MT stabilizer 7, Ba/F3 V617F tox -1, BaF3 parental 5 and KLF5 inhibitor 2.
`Cc1nn(-c2ccccc2)c2sc(C(=O)NC3CC3)cc12` gave IEC-6 cytotox 7, bCat nuc transl 1, MT stabilizer 4, Ba/F3 V617F tox -3, BaF3 parental -1 and KLF5 inhibitor -34.
`CCOc1ccc(N/C(SCc2cccc([N+](=O)[O-])c2)=C(/C#N)C(N)=O)cc1` gave IEC-6 cytotox -18, bCat nuc transl 1, Ba/F3 V617F tox 1, BaF3 parental 13 and KLF5 inhibitor 1.
`COCCn1c(SCC(=O)c2ccc(Cl)cc2)nnc1C(C)C` gave IEC-6 cytotox 0, bCat nuc transl -5, MT stabilizer 6, Ba/F3 V617F tox -4, BaF3 parental -1 and KLF5 inhibitor -27.
Screening COc1ccccc1CNC(=O)CN1C(=O)COc2ccc(S(=O)(=O)N3CCCCC3)cc21 returned IEC-6 cytotox -2 and KLF5 inhibitor -22.
For Cc1c(Cl)cccc1N=C(N)N=C(N)N the results were IEC-6 cytotox 3, bCat nuc transl 0, MT stabilizer 3, Ba/F3 V617F tox 2, BaF3 parental 81* and KLF5 inhibitor -22.
For Clc1ccc(Nc2ncnc3ccc(Br)cc23)cc1 the results were IEC-6 cytotox 26*, bCat nuc transl 17, MT stabilizer 1, Ba/F3 V617F tox 5, BaF3 parental 11 and KLF5 inhibitor 8.
Cc1cc(C)c2nc(/N=C(\N)NC(=O)Nc3ccccc3)nc(C)c2c1 was read as IEC-6 cytotox 0, bCat nuc transl 3, MT stabilizer 2, Ba/F3 V617F tox 69*, BaF3 parental 66* and KLF5 inhibitor -15.
For Cc1nc2ccc(S(=O)(=O)Nc3cc(-c4nc5cccnc5s4)ccc3C)cc2s1 the results were IEC-6 cytotox -1, bCat nuc transl 4, MT stabilizer 21*, Ba/F3 V617F tox 4, BaF3 parental 7 and KLF5 inhibitor -6.
For Cc1nnc(SCC2=C(C(=O)O)N3C(=O)C(NC(=O)c4cccc(F)c4F)C3SC2)s1 (centres undefined) the results were IEC-6 cytotox 2, bCat nuc transl -1, MT stabilizer 5, Ba/F3 V617F tox 5, BaF3 parental 10 and KLF5 inhibitor -46.
`O=C(NCc1cccs1)C1CC(c2ccc(Cl)cc2)=NO1` (centres undefined) gave IEC-6 cytotox 4, bCat nuc transl 1, MT stabilizer 3, Ba/F3 V617F tox -2, BaF3 parental 1 and KLF5 inhibitor -41.
CC1C/C(=C/c2ccccn2)C(=O)/C(=C/c2ccccn2)C1 (centres undefined) was read as IEC-6 cytotox 3, bCat nuc transl 23, MT stabilizer 39*, Ba/F3 V617F tox 52*, BaF3 parental 73* and KLF5 inhibitor -16.
Screening CCN(CC)CCn1cnc2c([nH]c3cccc(OC)c32)c1=O returned IEC-6 cytotox 10, bCat nuc transl -3, MT stabilizer 6, Ba/F3 V617F tox 6, BaF3 parental 69* and KLF5 inhibitor -32.
`O=C(Nc1ccccc1)N(Cc1ccc(Cl)cc1)CC(O)C(F)(F)F` (centres undefined) gave IEC-6 cytotox 5, MT stabilizer 5, Ba/F3 V617F tox 3, BaF3 parental 3 and KLF5 inhibitor -13.
`CCCCCCn1c(=O)[nH]c2c(c1=O)CCC2` gave IEC-6 cytotox -3, bCat nuc transl 1, Ba/F3 V617F tox -4, BaF3 parental 4 and KLF5 inhibitor -12.
`Cc1noc(C)c1CSc1nc2ccccc2c(=O)n1-c1ccc(Cl)cc1` gave IEC-6 cytotox -5, MT stabilizer 40*, Ba/F3 V617F tox 2, BaF3 parental 11 and KLF5 inhibitor -4.
`COC(=O)CC/C(O)=C1\C(=O)CC(C)(C)CC1=NCc1nc2ccccc2[nH]1` gave IEC-6 cytotox -4, bCat nuc transl -1, MT stabilizer 2, Ba/F3 V617F tox 2, BaF3 parental 2 and KLF5 inhibitor -15.
For C/C(=N\S(=O)(=O)c1ccc(C)cc1)N1CCN(S(=O)(=O)c2ccccc2)C1 the results were IEC-6 cytotox 0, bCat nuc transl 0, MT stabilizer 7, Ba/F3 V617F tox 0, BaF3 parental -1 and KLF5 inhibitor -22.
